Consider three molecules from ChEMBL document CHEMBL1152541, “Staurosporine tethered peptide ligands that target cAMP-dependent protein kinase (PKA): optimization and selectivity profiling” (Bioorg Med Chem, 2009).

SMILES strings stand for the structures. *1 amine or outer side, *2 acyl side, *3 side chain or, on linkers, in order; H or OH if unused. Where a SMILES comes first, the peptide text is derived from it. Bridges are numbered along the chain shown (N, C = ends). [ ]: non-standard residue; d: D form. The star is where a group is joined. Staurosporine = CO[C@@H]1[C@H](N(C)*)C[C@H]2O[C@]1(C)n1c3ccccc3c3c4c(c5c6ccccc6n2c5c31)C(=O)NC4; Suc = O=C(CCC(=O)[*:2])[*:1]; Dap = NC[C@H](N)C(=O)O; βAla = NCCC(=O)O

In experiment [1] the target is Casein kinase I isoform delta (Homo sapiens) (UniProt P48730). Description: Binding affinity to human CSNK1D at 500 nM by cell-based competition binding assay relative to control in presence of DTT. In short, it runs like this: (§1)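 Commercial (Ambit) competitive kinase-binding panel of 90 kinases measured the binding profile. Run under reducing conditions of 7.5 mM DTT. Binding is expressed relative to control.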

Experiment [2] has as its target Phosphatidylinositol 4,5-bisphosphate 3-kinase catalytic subunit gamma isoform (Homo sapiens) (UniProt P48736). Nature of the experiment: Binding affinity to human PIK3Cgamma at 500 nM by cell-based competition binding assay relative to control in presence of DTT.
Experiment [3] addresses Atypical kinase COQ8A, mitochondrial (Homo sapiens) (UniProt Q8NI60). Description: Binding affinity to human ADCK3 at 500 nM by cell-based competition binding assay relative to control in presence of DTT. In short, it runs like this:
(§2)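 Kinase binding profiling ran on a commercial (Ambit) competitive binding screen against a panel of 90 kinases. The screen used reducing conditions with 7.5 mM DTT. To withstand the DTT, the bivalent ligand was tested as its amide isostere, with the disulfide replaced. A staurosporine derivative carrying a 3 β-alanine linker was run as the reference compound.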

Experiment [4] deals with Serine/threonine-protein kinase B-raf (Homo sapiens), P15056 [V600E]. Description: Binding affinity to human BRAF V600E mutant at 500 nM by cell-based competition binding assay relative to control in presence of DTT. In short, it runs like this:
as §2

Experiment [5] has as its target Aurora kinase B (Homo sapiens) (UniProt Q96GD4). Description: Binding affinity to human aurora kinase B at 500 nM by cell-based competition binding assay relative to control in presence of DTT.
For experiment [6], the target named is Insulin-like growth factor 1 receptor (Homo sapiens) (UniProt P08069). Description: Binding affinity to human IGF1R at 500 nM by cell-based competition binding assay relative to control in presence of DTT. In short, it runs like this: (§3)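 Competition binding screen (Ambit) across a panel of 90 kinases, scoring test ligand displacement of each kinase's binding relative to control. The screen ran under reducing conditions with 7.5 mM DTT.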

Experiment [7] concerns the target T1, Serine/threonine-protein kinase STK11 (Homo sapiens) (UniProt Q15831).
T1 sequence (whole entry): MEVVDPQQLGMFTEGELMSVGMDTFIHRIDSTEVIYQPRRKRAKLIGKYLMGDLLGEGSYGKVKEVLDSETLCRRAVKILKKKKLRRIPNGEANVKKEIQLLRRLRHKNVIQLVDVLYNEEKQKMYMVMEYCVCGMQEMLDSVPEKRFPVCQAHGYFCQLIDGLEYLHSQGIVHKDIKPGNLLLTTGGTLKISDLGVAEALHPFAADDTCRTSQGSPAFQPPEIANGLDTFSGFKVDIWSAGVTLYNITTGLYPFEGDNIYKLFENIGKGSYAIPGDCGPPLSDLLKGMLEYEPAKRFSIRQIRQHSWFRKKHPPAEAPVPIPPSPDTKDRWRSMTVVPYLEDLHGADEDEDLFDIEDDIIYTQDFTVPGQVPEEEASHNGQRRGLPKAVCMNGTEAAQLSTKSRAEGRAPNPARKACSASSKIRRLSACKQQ
Nature of the experiment: Binding affinity to human LKB1 at 200 nM by cell-based competition binding assay relative to control in presence of DTT. In short, it runs like this:
as §3

Experiment [8] has as its target T2, Tyrosine-protein kinase ZAP-70 (Homo sapiens) (UniProt P43403).
T2 sequence (whole entry): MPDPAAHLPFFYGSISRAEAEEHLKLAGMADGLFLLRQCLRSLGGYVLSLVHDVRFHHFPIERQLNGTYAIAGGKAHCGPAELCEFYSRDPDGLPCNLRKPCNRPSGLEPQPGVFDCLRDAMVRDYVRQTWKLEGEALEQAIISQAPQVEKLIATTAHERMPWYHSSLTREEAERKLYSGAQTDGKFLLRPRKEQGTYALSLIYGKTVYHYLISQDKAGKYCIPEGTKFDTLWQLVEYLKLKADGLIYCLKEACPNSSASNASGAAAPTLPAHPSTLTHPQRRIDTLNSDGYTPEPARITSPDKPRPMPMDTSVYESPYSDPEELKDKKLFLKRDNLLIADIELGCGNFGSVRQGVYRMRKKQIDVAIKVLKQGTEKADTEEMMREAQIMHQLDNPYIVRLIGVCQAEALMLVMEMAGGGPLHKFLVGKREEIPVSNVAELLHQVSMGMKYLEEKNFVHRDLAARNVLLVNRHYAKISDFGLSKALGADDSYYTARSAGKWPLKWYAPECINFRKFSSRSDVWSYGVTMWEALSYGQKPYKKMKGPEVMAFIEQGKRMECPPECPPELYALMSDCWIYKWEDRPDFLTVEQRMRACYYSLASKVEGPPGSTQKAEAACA
Description: Binding affinity to human ZAP70 at 200 nM by cell-based competition binding assay relative to control in presence of DTT.

Experiment [9] deals with Receptor-type tyrosine-protein kinase FLT3 (Homo sapiens) (UniProt P36888). Nature of the experiment: Binding affinity to human FLT3 at 50 nM by cell-based competition binding assay relative to control in presence of DTT. In a few lines: as §1
The target in experiment [10] is Epidermal growth factor receptor (Homo sapiens) (UniProt P00533). Nature of the experiment: Binding affinity to human EGFR at 50 nM by cell-based competition binding assay relative to control in presence of DTT. In a few lines:
as §1

The target of experiment [11] is Casein kinase I isoform gamma-2 (Homo sapiens) (UniProt P78368). Nature of the experiment: Binding affinity to human CSNK1G2 at 50 nM by cell-based competition binding assay relative to control in presence of DTT. In short, it runs like this:
as §1

Insulin-like growth factor 1 receptor (Homo sapiens), sequence (P08069 31-736 limits assumed): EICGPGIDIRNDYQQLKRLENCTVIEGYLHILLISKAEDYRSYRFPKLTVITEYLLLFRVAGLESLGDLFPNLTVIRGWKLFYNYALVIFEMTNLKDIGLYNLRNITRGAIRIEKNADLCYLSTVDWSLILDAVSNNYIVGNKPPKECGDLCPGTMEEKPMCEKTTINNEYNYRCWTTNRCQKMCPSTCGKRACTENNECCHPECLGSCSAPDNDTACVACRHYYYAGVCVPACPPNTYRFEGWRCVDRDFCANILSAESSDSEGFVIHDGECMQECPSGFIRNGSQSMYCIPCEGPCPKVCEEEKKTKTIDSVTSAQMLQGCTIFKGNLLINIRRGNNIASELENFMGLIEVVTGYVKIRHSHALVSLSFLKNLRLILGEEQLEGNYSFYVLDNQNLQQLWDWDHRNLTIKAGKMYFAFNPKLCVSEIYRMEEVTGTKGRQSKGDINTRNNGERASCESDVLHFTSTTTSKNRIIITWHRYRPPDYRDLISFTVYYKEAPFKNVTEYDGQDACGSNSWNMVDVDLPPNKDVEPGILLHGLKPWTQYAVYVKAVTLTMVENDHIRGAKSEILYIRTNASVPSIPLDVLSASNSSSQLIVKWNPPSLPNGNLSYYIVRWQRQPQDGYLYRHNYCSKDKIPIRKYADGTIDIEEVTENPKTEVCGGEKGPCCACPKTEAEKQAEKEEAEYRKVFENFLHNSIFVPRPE
Insulin-like growth factor 1 receptor (Homo sapiens), sequence (P08069 741-1367 limits assumed): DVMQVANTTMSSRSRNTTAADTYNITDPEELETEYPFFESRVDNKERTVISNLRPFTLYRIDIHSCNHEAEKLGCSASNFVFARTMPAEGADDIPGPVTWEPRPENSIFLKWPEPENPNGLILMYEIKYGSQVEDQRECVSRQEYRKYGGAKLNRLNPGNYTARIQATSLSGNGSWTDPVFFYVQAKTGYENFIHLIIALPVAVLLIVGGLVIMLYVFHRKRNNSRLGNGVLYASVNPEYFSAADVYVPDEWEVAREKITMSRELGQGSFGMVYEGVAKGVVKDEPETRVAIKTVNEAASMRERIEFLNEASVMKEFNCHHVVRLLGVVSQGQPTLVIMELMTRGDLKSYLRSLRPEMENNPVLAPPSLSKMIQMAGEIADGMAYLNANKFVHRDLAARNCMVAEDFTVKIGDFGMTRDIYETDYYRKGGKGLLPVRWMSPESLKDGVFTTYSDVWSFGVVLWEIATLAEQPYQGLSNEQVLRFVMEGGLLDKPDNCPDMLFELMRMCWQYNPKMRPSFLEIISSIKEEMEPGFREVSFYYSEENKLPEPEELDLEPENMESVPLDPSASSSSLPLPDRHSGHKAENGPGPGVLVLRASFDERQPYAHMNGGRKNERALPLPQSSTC
Epidermal growth factor receptor (Homo sapiens), sequence (P00533 whole entry): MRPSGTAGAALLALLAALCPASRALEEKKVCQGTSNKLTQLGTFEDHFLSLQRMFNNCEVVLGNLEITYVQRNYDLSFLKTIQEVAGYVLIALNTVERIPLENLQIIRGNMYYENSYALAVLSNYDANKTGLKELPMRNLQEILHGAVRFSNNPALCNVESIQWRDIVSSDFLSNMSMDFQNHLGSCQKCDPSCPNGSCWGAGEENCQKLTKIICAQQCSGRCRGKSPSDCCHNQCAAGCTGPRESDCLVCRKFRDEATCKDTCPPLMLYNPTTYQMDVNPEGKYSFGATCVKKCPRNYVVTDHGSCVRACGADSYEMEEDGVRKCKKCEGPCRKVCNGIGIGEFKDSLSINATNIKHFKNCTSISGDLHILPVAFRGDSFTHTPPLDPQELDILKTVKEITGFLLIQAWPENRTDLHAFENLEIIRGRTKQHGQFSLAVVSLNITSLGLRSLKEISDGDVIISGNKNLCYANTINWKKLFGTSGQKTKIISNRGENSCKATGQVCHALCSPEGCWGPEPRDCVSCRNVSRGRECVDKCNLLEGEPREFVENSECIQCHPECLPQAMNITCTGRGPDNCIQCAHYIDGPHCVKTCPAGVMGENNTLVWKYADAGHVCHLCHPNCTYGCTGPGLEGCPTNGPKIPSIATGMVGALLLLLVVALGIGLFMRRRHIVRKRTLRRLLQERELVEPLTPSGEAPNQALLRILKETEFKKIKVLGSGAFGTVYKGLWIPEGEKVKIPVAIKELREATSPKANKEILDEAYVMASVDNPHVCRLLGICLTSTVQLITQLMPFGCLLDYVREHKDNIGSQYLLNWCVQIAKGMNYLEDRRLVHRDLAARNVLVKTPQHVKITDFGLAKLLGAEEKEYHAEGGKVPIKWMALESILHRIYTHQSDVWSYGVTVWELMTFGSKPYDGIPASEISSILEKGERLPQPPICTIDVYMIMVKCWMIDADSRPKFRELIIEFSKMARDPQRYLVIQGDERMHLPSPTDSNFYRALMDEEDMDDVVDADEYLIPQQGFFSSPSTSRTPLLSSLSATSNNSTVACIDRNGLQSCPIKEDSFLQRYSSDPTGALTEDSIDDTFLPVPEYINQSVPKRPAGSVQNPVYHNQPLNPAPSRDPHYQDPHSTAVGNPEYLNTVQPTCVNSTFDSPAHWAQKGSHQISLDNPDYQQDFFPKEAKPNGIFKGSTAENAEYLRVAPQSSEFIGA
Phosphatidylinositol 4,5-bisphosphate 3-kinase catalytic subunit gamma isoform (Homo sapiens), sequence (P48736 whole entry, looked up, canonical isoform): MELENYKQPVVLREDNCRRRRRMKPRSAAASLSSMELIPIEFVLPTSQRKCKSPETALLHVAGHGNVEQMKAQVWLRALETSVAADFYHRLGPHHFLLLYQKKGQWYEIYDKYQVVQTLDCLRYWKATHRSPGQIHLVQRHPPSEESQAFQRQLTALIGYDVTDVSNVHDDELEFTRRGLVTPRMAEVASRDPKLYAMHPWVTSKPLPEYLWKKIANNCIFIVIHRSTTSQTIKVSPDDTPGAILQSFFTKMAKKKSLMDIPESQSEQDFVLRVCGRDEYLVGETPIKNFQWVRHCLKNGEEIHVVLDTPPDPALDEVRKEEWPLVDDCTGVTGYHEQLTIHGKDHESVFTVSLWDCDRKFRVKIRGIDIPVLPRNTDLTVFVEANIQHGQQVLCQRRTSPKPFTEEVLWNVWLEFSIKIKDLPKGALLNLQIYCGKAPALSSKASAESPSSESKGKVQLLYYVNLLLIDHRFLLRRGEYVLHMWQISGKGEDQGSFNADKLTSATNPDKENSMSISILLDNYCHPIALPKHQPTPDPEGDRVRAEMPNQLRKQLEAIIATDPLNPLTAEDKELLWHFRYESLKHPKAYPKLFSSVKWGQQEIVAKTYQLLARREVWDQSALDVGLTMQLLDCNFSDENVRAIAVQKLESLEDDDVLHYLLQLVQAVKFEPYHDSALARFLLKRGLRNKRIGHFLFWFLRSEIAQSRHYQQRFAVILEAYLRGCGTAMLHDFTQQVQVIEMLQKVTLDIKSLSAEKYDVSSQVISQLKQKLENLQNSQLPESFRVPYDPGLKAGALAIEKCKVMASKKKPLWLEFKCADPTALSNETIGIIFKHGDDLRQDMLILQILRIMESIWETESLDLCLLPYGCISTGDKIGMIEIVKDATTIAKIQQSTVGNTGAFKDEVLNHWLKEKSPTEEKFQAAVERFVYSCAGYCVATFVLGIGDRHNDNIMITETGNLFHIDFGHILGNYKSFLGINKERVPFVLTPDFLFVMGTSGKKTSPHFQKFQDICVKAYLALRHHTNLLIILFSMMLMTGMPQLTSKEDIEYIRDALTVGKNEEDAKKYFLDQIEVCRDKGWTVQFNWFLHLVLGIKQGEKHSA
Receptor-type tyrosine-protein kinase FLT3 (Homo sapiens), sequence (P36888 whole entry): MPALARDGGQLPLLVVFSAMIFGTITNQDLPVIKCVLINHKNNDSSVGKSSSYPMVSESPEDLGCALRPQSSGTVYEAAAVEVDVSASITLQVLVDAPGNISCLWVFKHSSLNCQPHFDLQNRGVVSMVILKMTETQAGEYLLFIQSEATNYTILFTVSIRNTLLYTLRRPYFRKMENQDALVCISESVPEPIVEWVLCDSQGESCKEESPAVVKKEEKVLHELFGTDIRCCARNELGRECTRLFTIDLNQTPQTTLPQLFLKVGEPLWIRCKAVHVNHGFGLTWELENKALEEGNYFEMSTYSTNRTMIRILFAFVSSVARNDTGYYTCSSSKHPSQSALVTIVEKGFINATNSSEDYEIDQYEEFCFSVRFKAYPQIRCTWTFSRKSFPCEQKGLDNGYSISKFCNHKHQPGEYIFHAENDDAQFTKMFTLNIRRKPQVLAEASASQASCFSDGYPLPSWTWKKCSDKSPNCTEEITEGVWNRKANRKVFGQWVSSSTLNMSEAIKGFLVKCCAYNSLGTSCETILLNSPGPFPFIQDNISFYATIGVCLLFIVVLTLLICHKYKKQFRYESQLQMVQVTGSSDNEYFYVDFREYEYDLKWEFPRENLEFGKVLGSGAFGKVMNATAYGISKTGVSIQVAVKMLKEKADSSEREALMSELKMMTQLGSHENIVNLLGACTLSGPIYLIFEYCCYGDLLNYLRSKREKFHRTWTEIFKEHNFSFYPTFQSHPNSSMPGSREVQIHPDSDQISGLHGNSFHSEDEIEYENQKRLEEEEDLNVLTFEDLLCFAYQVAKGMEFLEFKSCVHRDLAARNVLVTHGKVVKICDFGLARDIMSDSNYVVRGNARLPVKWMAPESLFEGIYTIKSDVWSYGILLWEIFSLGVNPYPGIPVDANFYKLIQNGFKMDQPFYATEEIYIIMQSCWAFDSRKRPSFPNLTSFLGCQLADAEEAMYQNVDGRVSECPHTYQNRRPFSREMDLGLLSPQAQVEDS
Casein kinase I isoform delta (Homo sapiens), sequence (P48730 whole entry, looked up, canonical isoform): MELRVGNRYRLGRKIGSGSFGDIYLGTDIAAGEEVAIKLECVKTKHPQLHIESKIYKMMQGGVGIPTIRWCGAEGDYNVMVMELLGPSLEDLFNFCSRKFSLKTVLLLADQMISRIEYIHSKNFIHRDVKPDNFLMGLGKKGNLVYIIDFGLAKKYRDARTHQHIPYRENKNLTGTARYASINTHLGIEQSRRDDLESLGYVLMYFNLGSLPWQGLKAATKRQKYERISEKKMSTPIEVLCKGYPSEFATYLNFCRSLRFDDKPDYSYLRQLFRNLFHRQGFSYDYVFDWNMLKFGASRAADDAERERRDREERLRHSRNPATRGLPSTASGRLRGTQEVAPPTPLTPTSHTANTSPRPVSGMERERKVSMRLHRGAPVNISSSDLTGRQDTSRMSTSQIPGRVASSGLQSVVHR

For the molecule `CO[C@@H]1[C@H](N(C)C(=O)CCC(=O)NCCC(=O)NCCC(=O)NCCC(N)=O)C[C@H]2O[C@]1(C)n1c3ccccc3c3c4c(c5c6ccccc6n2c5c31)C(=O)NC4`, the Activity is 89% in experiment [1]; 15% in experiment [2]; 91% in experiment [3]; 94% in experiment [4]; 0% in [5]; 82% in experiment [6].

For the molecule `CO[C@@H]1[C@H](N(C)C(=O)CCC(=O)NCCC(=O)NCCC(=O)NCCC(=O)NCCC(=O)NCCC(=O)NCCC(=O)NCCC(=O)N[C@H]2CSSC[C@@H](C(=O)NCC(N)=O)NC(=O)CNC(=O)[C@H](Cc3ccccc3)NC(=O)[C@H](C(C)C)NC(=O)[C@H](CCCNC(=N)N)NC(=O)[C@H](Cc3ccccc3)NC(=O)[C@H](C(C)C)NC2=O)C[C@H]2O[C@]1(C)n1c3ccccc3c3c4c(c5c6ccccc6n2c5c31)C(=O)NC4` ({Staurosporine-Suc-βAla-βAla-βAla-βAla-βAla-βAla-βAla}-CVFRVFGCG-NH2; disulfide 1-8), the Activity was determined as 81% in experiment [7] and 16% in [8].

For `CO[C@@H]1[C@H](N(C)C(=O)CCC(=O)NCCC(=O)NCCC(=O)NCCC(=O)NCCC(=O)NCCC(=O)NCCC(=O)NCCC(=O)N[C@H]2CNC(=O)C[C@@H](C(N)=O)NC(=O)CNC(=O)[C@H](Cc3ccccc3)NC(=O)[C@H](C(C)C)NC(=O)[C@H](CCCNC(=N)N)NC(=O)[C@H](Cc3ccccc3)NC(=O)[C@H](C(C)C)NC2=O)C[C@H]2O[C@]1(C)n1c3ccccc3c3c4c(c5c6ccccc6n2c5c31)C(=O)NC4` ({Staurosporine-Suc-βAla-βAla-βAla-βAla-βAla-βAla-βAla}-[Dap]VFRVFGD-NH2; lactam 1-8), the Activity in experiment [9] amounted to 7.4%; in experiment [10], 87%; in experiment [11] it was 100%.
